Laboratory results from paper PMC7941214 (Journal of medicinal chemistry, 2019).
“And” between values parts separate entries of the source, which are not always exact repeats. Equal entries are not always repeated.

How the values were obtained:
[1] = test system: A. baumannii NCTC 13420; test: Broth microdilution MIC/MBC, A. baumannii; type: cell-based, Acinetobacter baumannii; conditions: for MIC A. baumannii NCTC 13420: value before the parentheses, two values = two repeats; for MBC A. baumannii NCTC 13420: value in parentheses
[2] = test system: P. aeruginosa NCTC 13437; test: Broth microdilution MIC/MBC, P. aeruginosa; type: cell-based, Pseudomonas aeruginosa; conditions: for MIC P. aeruginosa NCTC 13437: value before the parentheses, two values = two repeats; for MBC P. aeruginosa NCTC 13437: value in parentheses
Outline: (§1)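 CLSI broth microdilution in cation-adjusted Mueller–Hinton broth. Log-phase cultures were diluted to 7.5 × 10^5 CFU/mL, then mixed 1:1 with 2-fold serial dilutions of gold complexes from DMSO or water stocks, in triplicate, and held 37 °C, 18 h, static. MIC: lowest concentration giving >90% inhibition by OD600 against medium-only and bacteria-only wells. […] E. coli ATCC 25922 quality control was checked each run with ciprofloxacin and […].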

[3] = test system: E. cloacae NCTC 13405; test: Broth microdilution MIC/MBC, E. cloacae; type: cell-based, Enterobacter cloacae; conditions: for MIC E. cloacae NCTC 13405: value before the parentheses, two values = two repeats; for MBC E. cloacae NCTC 13405: value in parentheses
Outline: as §1

[4] = test system: K. pneumoniae ATCC 700603; test: Broth microdilution MIC/MBC, K. pneumoniae; type: cell-based, Klebsiella pneumoniae; conditions: for MIC K. pneumoniae ATCC 700603: value before the parentheses, two values = two repeats; for MBC K. pneumoniae ATCC 700603: value in parentheses
Outline: as §1

[5] = test system: S. aureus JE2 (USA300); test: Broth microdilution MIC/MBC, S. aureus; type: cell-based, Staphylococcus aureus; conditions: for MIC S. aureus JE2 (USA300): value before the parentheses, two values = two repeats; for MBC S. aureus JE2 (USA300): value in parentheses
Outline: as §1

[6] = test system: E. faecium ATCC 700221; test: Broth microdilution MIC/MBC, E. faecium; type: cell-based, Enterococcus faecium; conditions: for MIC E. faecium ATCC 700221: value before the parentheses, two values = two repeats; for MBC E. faecium ATCC 700221: value in parentheses
Outline: as §1

[7] = test system: E. coli ATCC 25922; test: Broth microdilution MIC/MBC, E. coli; type: cell-based, Escherichia coli; conditions: for MIC E. coli ATCC 25922: value before the parentheses, two values = two repeats; for MBC E. coli ATCC 25922: value in parentheses
Outline: as §1

[8] = Log P determination; conditions: n-octanol/water, Au by FAAS

SMILES	MIC A. baumannii NCTC 13420 [1]	MBC A. baumannii NCTC 13420 [1] [µM]	MIC P. aeruginosa NCTC 13437 [2] [µM]	MBC P. aeruginosa NCTC 13437 [2] [µM]	MIC E. cloacae NCTC 13405 [3]	MBC E. cloacae NCTC 13405 [3]	MIC K. pneumoniae ATCC 700603 [4]	MBC K. pneumoniae ATCC 700603 [4] [µM]	MIC S. aureus JE2 (USA300) [5]	MBC S. aureus JE2 (USA300) [5] [µM]	MIC E. faecium ATCC 700221 [6]	MBC E. faecium ATCC 700221 [6] [µM]	MIC E. coli ATCC 25922 [7] [µM]	MBC E. coli ATCC 25922 [7] [µM]	log P [8]
CP(C)C.[Cl][Au] [Compound 24, (Trimethylphosphine)gold Chloride]	7 µM and 13 µM	13	52	52	3 µM	3 µM	7 µM and 13 µM	13	0.1 µM and 0.2 µM	1.6	0.4 µM	3	7	7	0.16
CCCC[PH](CCCC)(CCCC)[Au][Cl] [Compound 26, (Tri-n-butylphosphine)gold Chloride]	74 µM and 147 µM	147	74	74	>589 µM		147 µM	147	2 µM	4	5 µM	5	>589		>3.99
[Cl][Au].c1ccc(P(c2ccccc2)c2ccccc2)cc1 [Compound 27, (Triphenylphosphine)gold Chloride]		518	>518		>518 µM		>518 µM		1 µM and 2 µM	4	4 µM	4	>518		>3.94
COc1ccc([P+]([Au-][Cl])(c2ccc(OC)cc2)c2ccc(OC)cc2)cc1 [Compound 28, (Tris(4-methoxyphenyl)phosphine)gold Chloride]	>438 µM		>438		>438 µM		>438 µM		2 µM	3	3 µM	3	>438		>4.09
FC(F)(F)c1ccc(P(c2ccc(C(F)(F)F)cc2)c2ccc(C(F)(F)F)cc2)cc1.[Cl][Au] [Compound 30, (Tris(4-trifluoromethylphenyl)phosphine)gold Chloride]	>366 µM		>366		>366 µM		>366 µM			11	>366 µM		>366		>3.94
CC(=O)OCC1O[C@@H]([S][Au-][P+](c2ccccc2)(c2ccccc2)c2ccccc2)C(OC(C)=O)[C@@H](OC(C)=O)[C@@H]1OC(C)=O (stereo partly drawn) [Compound 33, (2,3,4,6-Tetra-O-acetyl-1-thio-β-D-glucopyranosato)-(triphenylphosphine) Gold(I)]	>311 µM		>311		>311 µM		>311 µM		1 µM and 2 µM	2	5 µM	5	>311		>3.87
COc1ccc([P+]([Au-][S][C@@H]2OC(COC(C)=O)[C@@H](OC(C)=O)[C@H](OC(C)=O)C2OC(C)=O)(c2ccc(OC)cc2)c2ccc(OC)cc2)cc1 (stereo partly drawn) [Compound 34, (2,3,4,6-Tetra-O-acetyl-1-thio-β-D-glucopyranosato)(tris(4-methoxyphenyl)phosphine) Gold(I)]	>281 µM		>281		>281 µM		>281 µM		1 µM	2	2 µM and 4 µM	4	>281		>3.03
CC(=O)OCC1O[C@@H]([S][Au-][P+](c2ccc(F)cc2)(c2ccc(F)cc2)c2ccc(F)cc2)C(OC(C)=O)[C@@H](OC(C)=O)[C@@H]1OC(C)=O (stereo partly drawn) [Compound 35, (2,3,4,6-Tetra-O-acety/-1-thio-β-D-glucopyranosato)(tris(4-fluorophenyl)phosphine) Gold(I)]	>292 µM		>292		>292 µM		>292 µM		1 µM	2		5	>292		>3.04
CC(=O)OCC1O[C@@H]([S][Au-][P+](c2ccc(C(F)(F)F)cc2)(c2ccc(C(F)(F)F)cc2)c2ccc(C(F)(F)F)cc2)C(OC(C)=O)[C@@H](OC(C)=O)[C@@H]1OC(C)=O (stereo partly drawn) [Compound 36, (2,3,4,6-Tetra-O-acetyl-1-thio-β-D-glucopyranosato)(tris(4-(trifluoromethyl)phenylphosphine)) Gold(I)]	>249 µM		>249		>249 µM		>249 µM		4 µM	8	31 µM	62	>249		>3.55
C[PH](C)(C)[Au][S]C1OC(CO)C(O)C(O)C1O [Compound 37, (1-Thio-β-D-glucopyranosato)(trimethylphosphine) Gold(I)]		17	>547			17 µM	34 µM	34	0.3 µM and 0.5 µM	1	0.3 µM and 0.5 µM	0.5	9	9	−1.63
C[PH](C)(C)[Au][S]C1OC(CO)C(O)C(O)C1O [Compound 38, (1-Thioβ-D-galatopyranosato)(trimethylphosphine) Gold(I)]	17 µM and 9 µM	17	>547		4.5 µM and 4 µM	4.5 µM and 4 µM	34 µM	34	0.3 µM	0.3	0.3 µM and 0.5 µM	0.5	9	9	−1.88
CC(=O)NC1C([S][Au][PH](C)(C)C)OC(CO)C(O)C1O [Compound 39, (2-Acetamido-2-deoxy-1-thio-β-D-glucopyranosato)-(trimethylphosphine) Gold(I)]	16 µM and 8 µM	16	>503		8 µM and 16 µM	16 µM	31 µM	126	0.5 µM	0.5		0.5		31	−2.03
